Source: PubChem BioAssay (Broad Institute)
HSF1 inhib: HSF1 inhibitors in luciferase reporter cells, primary screen, cell-based, NIH3T3, luminescence | activity change, negative = inhibition, % at 7.5 µM (by protocol) | 0.77% of 300,000 active | NIH3T3-HGL HSE-luciferase, MG132-induced, luminescence 8 h; hits give low values;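 active means more than half of replicate wells show activity change below -50%, luminescence cut by over half; inconclusive means some wells, but at most half, below -50%; inactive means no replicate well below -50%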;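 further: luciferase reports HSF-1 transcriptional activity via heat shock element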
HIF activator: HIF pathway transcriptional activators, primary screen, cell-based, U2OS HRE-luciferase, luminescence; U2OS HRE-luciferase reporter; normalized: DMSO 0%, desferrioxamine 100%; activation, % at 7.5 µM (by protocol); 0.32% of 300,000 active; AID 1910, 2009;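 active means mean activation of at least 10% of the iron chelator positive control signal, with at least half of replicates also reaching 10%; inconclusive means mean and replicate majority disagree about reaching 10%; inactive means mean and most replicates under 10%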
Calb FLC: C. albicans growth inhibition with fluconazole, primary screen, CaCi-2 strain, Alamar Blue fluorescence. AID 1979, 2009. C. albicans CaCi-2 + fluconazole, 48 h. 0.57% of 300,000 active. growth inhibition, % (test concentration not listed);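 active means growth inhibition above about 58% in most replicates, limit read from the data, passing the limit was not always enough; inconclusive means exactly half the replicates above a set limit; inactive means most replicates below a set limit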;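 further: all wells also contain fluconazole at 8 µg/ml as a sub-toxic cotreatment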
HSF1 activator: HSF-1 activators, primary screen, NIH3T3-HGL cells, MG132 stress, luminescence, single point; NIH3T3-HGL HSF-1 luciferase reporter, 8 h; 100% = twice DMSO control signal; activation, % at 9 µM; 1.7% of 300,000 active; AID 504408, 2011;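 active means mean replicate activation of at least 50% with a set share of replicates each reaching 50%; inconclusive means only one of those two conditions met; inactive means mean below 50% and too few replicates reaching it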
T cruzi inh: inhibitors of intracellular T. cruzi growth, primary screen, luminescence, NIH3T3 host cells; T. cruzi beta-gal in NIH3T3, 90 h; inhibition, % (no concentration beside the values); 1.4% of 300,000 active; AID 1885, 2009;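 active means mean inhibition across valid replicates above about 55%, limit read from the data; inconclusive means mean below that limit but half or more replicates reach it; inactive means mean below it, under half of replicates reach it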;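 further: signal also drops with host cell toxicity which is not excluded here; higher percent means less beta-gal luminescence so fewer parasites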
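compound dosing = single 50 nL compound addition per well in DMSO | material = NIH/3T3 host cells with β-galactosidase reporter T. cruzi | input = 5,000 host fibroblasts per well | timing = ≥90 h infection period, 3 h prior cell attachment | read-out basis = percent inhibition of parasite-derived β-gal signal | detection = GalScreen β-gal luminescence, detergent lysis, 60 min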
Of the large screens only hits and unclear results are named; the others gave an inactive call. This is a sample that favours compounds with a hit; in the whole collection about 4.4% have one here.

Cc1cc(C)nc(NNC2=CC(=[N+]3CCCCC3)CC(C)(C)C2)n1	HSF1 inhib -71
c1ccc(-c2nnc(-c3ccccn3)nc2NC2CCCCC2)cc1	HIF activator 472
O=C(c1cnn(-c2ccccc2)c1)c1ccc2ccccc2c1O	HSF1 activator 58
CCOc1cc(CNCCCN2CCOCC2)cc(Cl)c1OCC(=O)NC(C)(C)C	none
Cc1cccc(NC(=O)C2c3ccccc3Oc3ccccc32)n1	none
Cc1ccc(C)c(N2CCN(CCCc3ccccc3)CC2)c1	none
CC1CCc2nc3ccccc3c(C(=O)OCC(=O)N3CCc4ccccc43)c2C1 (stereo unspecified)	none
CCOC(=O)c1sc(=NC(=O)/C=C/c2ccccc2)n(C)c1C	none
O=C1c2cccc3cccc(c23)C(=O)N1CCc1ccccc1	HSF1 activator 59
C#CCOCCOCCOCCNc1nc(N2CCN(C(=O)C([C@@H](C)CC)n3cc(C(N)CO)nn3)CC2)nc(N2CCN(C(=O)C([C@@H](C)CC)n3cc(C(N)COC(=O)C(F)(F)F)nn3)CC2)n1 (stereo partly specified)	none
Cc1ccc(C(c2sc3ncnn3c2O)N2CC(C)CC(C)C2)cc1 (stereo unspecified)	HSF1 inhib -58.2
CCCSc1nnc(CNS(=O)(=O)c2ccc(C)cc2)n1C	HSF1 inhib -61
C=CCNC(=S)Nc1cccc2[nH]ncc12	none
CCOC(=O)N1CCC(NC(=O)c2cc(C(=O)Nc3ccc(OC)c(OC)c3)ccc2CO)CC1	none
C/C(CC1CC(C)(C)OC1=O)=N\NC(N)=S (stereo unspecified)	none
CCOc1ccc(/C=N/Nc2nc(C)cs2)c(O)c1	none
O=C(c1ccccc1)c1ccc2nc(-c3ccco3)c(-c3ccco3)nc2c1	HSF1 activator 88.8
Cc1occc1C(=O)N/N=C/c1ccc(-c2ccccc2)cc1	none
COc1cnc(-c2ccccn2)nc1Sc1ccc(C)cc1	none
O=[N+]([O-])c1ccc(/C=C/c2ccncc2)cc1	T cruzi inh 65.5
O=C(CS(=O)(=O)c1ccccc1)Nc1nnc(C(F)(F)F)s1	none
COCCn1c(-c2ccc(OC)cc2)cnc1SCC(=O)Nc1ccc(OC)cc1OC	HIF activator 21
Cc1ccc(/C=N/N(Cc2ccccc2)c2ccccc2)o1	HSF1 activator 106
CN1CCCN(C(=O)c2cccc3ccccc23)CC1	none
CCOC(=O)C1=C(C)N=C2c3ccccc3C(=O)C2C1c1ccc(Cl)cc1 (stereo unspecified)	T cruzi inh 60.7
Cc1ccc(NC(=O)COC(=O)C2=COCCO2)cc1	none
O=C(NCc1cccnc1)c1ccc(-c2cc3ccccc3oc2=O)cc1	none
O=C(COc1cc(Cl)c(Cl)cc1Cl)Nc1cccc(O)c1	HSF1 activator 87
C/C(Cn1nnc([N+](=O)[O-])n1)=N\NC(=O)c1ccccc1O	none
CCN1/C(=C/c2ccc3cccc(C)c3[n+]2CC)Sc2ccccc21	Calb FLC 106, T cruzi inh 58
CC(=O)Nc1ccc(NC(=O)COC(=O)[C@@H](NC(=O)c2ccc(F)cc2)C(C)C)cc1	HSF1 activator 62
Cc1ccc(N=c2oc3cc(O)ccc3cc2C(N)=O)cc1	T cruzi inh 60
Cc1ccc(N=Nc2c(N)nn3c(C)cc(C)nc23)cc1	none
COc1cc(-c2nc(-c3ccc4c(c3)-c3ccccc3S4(=O)=O)c(-c3ccccc3)[nH]2)cc(OC)c1OC	T cruzi inh 59
COC(=O)C(C)NC(=O)CNS(=O)(=O)c1ccc(F)cc1 (stereo unspecified)	none
O=C(CCS(=O)(=O)c1ccccc1)Nc1nnc(C(F)(F)F)s1	Calb FLC 97
COc1ccc(C)cc1S(=O)(=O)N(C)CC(=O)N1CCN(c2ccccc2)CC1	none
Cc1c(C(=O)N2CCN(c3ccc(F)cc3)CC2)sc2nc3n(c(=O)c12)CCC3	none
O=C(Cc1c(F)cccc1Cl)Nc1nc2ccccc2s1	HSF1 activator 62
CC1=NN(c2ccc(C)cc2C)C(=O)C1C(c1ccccc1)C1C(=O)N(c2ccc(C)cc2C)N=C1C (stereo unspecified)	HSF1 activator 64
CN1CCCc2cc(C=O)ccc21	none
COc1cc2nc(NCCCN3CCN(C)CC3)n3nc(-c4ccccc4)nc3c2cc1OC	T cruzi inh 62
